Data published in ChEMBL document CHEMBL2157880, “Synthesis, antimycobacterial and antibacterial activity of ciprofloxacin derivatives containing a N-substituted benzyl moiety” (2012).
Values after ≈ are worked out from the molar mass of the structure shown.

Tests used:
Assay type in all cases: functional
[1] = test system: Mycobacterium tuberculosis; assay: Antimycobacterial activity against Mycobacterium tuberculosis H37Rv ATCC 27294 by microplate alamar blue assay
Summary of the method: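 Microplate Alamar Blue fluorescence assay on strain H37Rv ATCC 27294. MIC was the lowest concentration cutting fluorescence by ≥90% against the mean of replicate bacterium-only controls.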

[2] = test system: Staphylococcus aureus; assay: Antibacterial activity against Staphylococcus aureus ATCC 2592 after 18 to 24 hrs by NCCLS method
Summary of the method: (§1)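 Standard NCCLS (M100-S11) MIC testing against Gram-positive and Gram-negative strains. Plates were incubated at 35 °C for 18–24 h. The MIC was read as the lowest concentration giving complete inhibition of visible bacterial growth.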

[3] = test system: Staphylococcus aureus; assay: Antibacterial activity against methicillin-sensitive Staphylococcus aureus 10-11 after 18 to 24 hrs by NCCLS method; summary of the method: as §1
[4] = test system: Staphylococcus aureus; assay: Antibacterial activity against methicillin-sensitive Staphylococcus aureus 10-13 after 18 to 24 hrs by NCCLS method; summary of the method: as §1
[5] = test system: Staphylococcus aureus; assay: Antibacterial activity against methicillin-sensitive Staphylococcus aureus 10-14 after 18 to 24 hrs by NCCLS method; summary of the method: as §1
[6] = test system: Staphylococcus aureus; assay: Antibacterial activity against methicillin-resistant Staphylococcus aureus 10-11 after 18 to 24 hrs by NCCLS method
Summary of the method: (§2)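 Incubated at 35 °C for 18–24 h under NCCLS (M100-S11) standards. MIC was read as the lowest concentration giving complete inhibition of visible bacterial growth.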

[7] = test system: Staphylococcus aureus; assay: Antibacterial activity against methicillin-resistant Staphylococcus aureus 10-13 after 18 to 24 hrs by NCCLS method; summary of the method: as §2
[8] = test system: Staphylococcus aureus; assay: Antibacterial activity against methicillin-resistant Staphylococcus aureus 10-15 after 18 to 24 hrs by NCCLS method; summary of the method: as §2
[9] = test system: Staphylococcus epidermidis; assay: Antibacterial activity against methicillin-sensitive Staphylococcus epidermidis 10-11 after 18 to 24 hrs by NCCLS method; summary of the method: as §1
[10] = test system: Staphylococcus epidermidis; assay: Antibacterial activity against methicillin-sensitive Staphylococcus epidermidis 10-15 after 18 to 24 hrs by NCCLS method; summary of the method: as §2
[11] = test system: Staphylococcus epidermidis; assay: Antibacterial activity against methicillin-resistant Staphylococcus epidermidis 10-10 after 18 to 24 hrs by NCCLS method; summary of the method: as §2
[12] = test system: Staphylococcus epidermidis; assay: Antibacterial activity against methicillin-resistant Staphylococcus epidermidis 10-13 after 18 to 24 hrs by NCCLS method; summary of the method: as §2
[13] = test system: Enterococcus faecalis; assay: Antibacterial activity against Enterococcus faecalis 10-5 after 18 to 24 hrs by NCCLS method; summary of the method: as §1
[14] = test system: Enterococcus faecalis; assay: Antibacterial activity against Enterococcus faecalis 10-6 after 18 to 24 hrs by NCCLS method; summary of the method: as §1
[15] = test system: Enterococcus faecalis; assay: Antibacterial activity against Enterococcus faecalis 10-7 after 18 to 24 hrs by NCCLS method; summary of the method: as §1
[16] = test system: Enterococcus faecium; assay: Antibacterial activity against Enterococcus faecium 10-6 after 18 to 24 hrs by NCCLS method; summary of the method: as §1
[17] = test system: Enterococcus faecium; assay: Antibacterial activity against Enterococcus faecium 10-9 after 18 to 24 hrs by NCCLS method; summary of the method: as §1
[18] = test system: Streptococcus pneumoniae; assay: Antibacterial activity against Streptococcus pneumoniae 10-1 after 18 to 24 hrs by NCCLS method; summary of the method: as §1
[19] = test system: Streptococcus pneumoniae; assay: Antibacterial activity against Streptococcus pneumoniae 10-6 after 18 to 24 hrs by NCCLS method; summary of the method: as §1
[20] = test system: Escherichia coli; assay: Antibacterial activity against Escherichia coli ATCC 25922 after 18 to 24 hrs by NCCLS method; summary of the method: as §1
[21] = test system: Escherichia coli; assay: Antibacterial activity against Escherichia coli 10-1 after 18 to 24 hrs by NCCLS method; summary of the method: as §1
[22] = test system: Escherichia coli; assay: Antibacterial activity against Escherichia coli 10-2 after 18 to 24 hrs by NCCLS method; summary of the method: as §1
[23] = test system: Escherichia coli; assay: Antibacterial activity against Escherichia coli 10-3 after 18 to 24 hrs by NCCLS method; summary of the method: as §1
[24] = test system: Escherichia coli; assay: Antibacterial activity against extended spectrum beta-lactamases producing Escherichia coli 10-2 after 18 to 24 hrs by NCCLS method; summary of the method: as §1
[25] = test system: Escherichia coli; assay: Antibacterial activity against extended spectrum beta-lactamases producing Escherichia coli 10-3 after 18 to 24 hrs by NCCLS method; summary of the method: as §1
[26] = test system: Escherichia coli; assay: Antibacterial activity against extended spectrum beta-lactamases producing Escherichia coli 10-4 after 18 to 24 hrs by NCCLS method; summary of the method: as §1
[27] = test system: Klebsiella pneumoniae; assay: Antibacterial activity against Klebsiella pneumoniae 10-2 after 18 to 24 hrs by NCCLS method; summary of the method: as §1
[28] = test system: Klebsiella pneumoniae; assay: Antibacterial activity against Klebsiella pneumoniae 10-3 after 18 to 24 hrs by NCCLS method; summary of the method: as §1
[29] = test system: Klebsiella pneumoniae; assay: Antibacterial activity against Klebsiella pneumoniae 10-4 after 18 to 24 hrs by NCCLS method; summary of the method: as §1
[30] = test system: Klebsiella pneumoniae; assay: Antibacterial activity against extended spectrum beta-lactamases producing Klebsiella pneumoniae 10-1 after 18 to 24 hrs by NCCLS method; summary of the method: as §1
[31] = test system: Klebsiella pneumoniae; assay: Antibacterial activity against extended spectrum beta-lactamases producing Klebsiella pneumoniae 10-2 after 18 to 24 hrs by NCCLS method; summary of the method: as §1
[32] = test system: Klebsiella pneumoniae; assay: Antibacterial activity against extended spectrum beta-lactamases producing Klebsiella pneumoniae 10-3 after 18 to 24 hrs by NCCLS method; summary of the method: as §1
[33] = test system: Pseudomonas aeruginosa; assay: Antibacterial activity against Pseudomonas aeruginosa 10-5 after 18 to 24 hrs by NCCLS method; summary of the method: as §1
[34] = test system: Pseudomonas aeruginosa; assay: Antibacterial activity against Pseudomonas aeruginosa 10-9 after 18 to 24 hrs by NCCLS method; summary of the method: as §1
[35] = test system: Pseudomonas aeruginosa; assay: Antibacterial activity against Pseudomonas aeruginosa 10-12 after 18 to 24 hrs by NCCLS method; summary of the method: as §1
[36] = test system: Pseudomonas aeruginosa; assay: Antibacterial activity against Pseudomonas aeruginosa 10-15 after 18 to 24 hrs by NCCLS method; summary of the method: as §1
[37] = test system: Pseudomonas aeruginosa; assay: Antibacterial activity against Pseudomonas aeruginosa 10-18 after 18 to 24 hrs by NCCLS method; summary of the method: as §1
[38] = test system: Pseudomonas aeruginosa; assay: Antibacterial activity against Pseudomonas aeruginosa 10-20 after 18 to 24 hrs by NCCLS method; summary of the method: as §1

SMILES	MIC [1] [µg/mL]	MIC [2] [µg/mL]	MIC [3] [µg/mL]	MIC [4] [µg/mL]	MIC [5] [µg/mL]	MIC [6] [µg/mL]	MIC [7] [µg/mL]	MIC [8] [µg/mL]	MIC [9] [µg/mL]	MIC [10] [µg/mL]	MIC [11] [µg/mL]	MIC [12] [µg/mL]	MIC [13] [µg/mL]	MIC [14] [µg/mL]	MIC [15] [µg/mL]	MIC [16] [µg/mL]	MIC [17] [µg/mL]	MIC [18] [µg/mL]	MIC [19] [µg/mL]	MIC [20] [µg/mL]	further results
COc1ccc(CN2CCN(c3cc4c(cc3F)c(=O)c(C(=O)O)cn4C3CC3)CC2)cc1OC	16 (≈ 33.2 µM)	0.125 (≈ 0.26 µM)	0.125 (≈ 0.26 µM)	0.125 (≈ 0.26 µM)	0.25 (≈ 0.519 µM)	32 (≈ 66.5 µM)	64 (≈ 133 µM)	16 (≈ 33.2 µM)	4 (≈ 8.31 µM)	8 (≈ 16.6 µM)	8 (≈ 16.6 µM)	32 (≈ 66.5 µM)	8 (≈ 16.6 µM)	> 128	64 (≈ 133 µM)	4 (≈ 8.31 µM)	64 (≈ 133 µM)	2 (≈ 4.15 µM)	32 (≈ 66.5 µM)	0.5 (≈ 1.04 µM)	MIC [21]: > 128 µg/mL; MIC [22]: 16 µg/mL (≈ 33.2 µM); MIC [23]: 64 µg/mL (≈ 133 µM); MIC [24]: > 128 µg/mL; MIC [25]: > 128 µg/mL; MIC [26]: 64 µg/mL (≈ 133 µM); MIC [27]: > 128 µg/mL; MIC [28]: 16 µg/mL (≈ 33.2 µM); MIC [29]: > 128 µg/mL; MIC [30]: > 128 µg/mL; MIC [31]: > 128 µg/mL; MIC [32]: > 128 µg/mL; MIC [33]: 32 µg/mL (≈ 66.5 µM); MIC [34]: 64 µg/mL (≈ 133 µM); MIC [35]: 32 µg/mL (≈ 66.5 µM); MIC [36]: 32 µg/mL (≈ 66.5 µM); MIC [37]: 64 µg/mL (≈ 133 µM); MIC [38]: 128 µg/mL (≈ 266 µM)
O=C(O)c1cn(C2CC2)c2cc(N3CCN(Cc4ccccc4)CC3)c(F)cc2c1=O	1 (≈ 2.37 µM)	0.25 (≈ 0.593 µM)	0.25 (≈ 0.593 µM)	0.25 (≈ 0.593 µM)	0.25 (≈ 0.593 µM)	64 (≈ 152 µM)	64 (≈ 152 µM)	16 (≈ 38 µM)	32 (≈ 75.9 µM)	16 (≈ 38 µM)	16 (≈ 38 µM)	0.5 (≈ 1.19 µM)	16 (≈ 38 µM)	16 (≈ 38 µM)	16 (≈ 38 µM)	16 (≈ 38 µM)	16 (≈ 38 µM)	16 (≈ 38 µM)	16 (≈ 38 µM)	0.25 (≈ 0.593 µM)	MIC [21]: > 128 µg/mL; MIC [22]: 16 µg/mL (≈ 38 µM); MIC [23]: 16 µg/mL (≈ 38 µM); MIC [24]: > 128 µg/mL; MIC [25]: > 128 µg/mL; MIC [26]: 16 µg/mL (≈ 38 µM); MIC [27]: > 128 µg/mL; MIC [28]: 16 µg/mL (≈ 38 µM); MIC [29]: > 128 µg/mL; MIC [30]: > 128 µg/mL; MIC [31]: > 128 µg/mL; MIC [32]: > 128 µg/mL; MIC [33]: 16 µg/mL (≈ 38 µM); MIC [34]: 16 µg/mL (≈ 38 µM); MIC [35]: 16 µg/mL (≈ 38 µM); MIC [36]: 32 µg/mL (≈ 75.9 µM); MIC [37]: 8 µg/mL (≈ 19 µM); MIC [38]: 16 µg/mL (≈ 38 µM)
